# Results reported in ChEMBL document CHEMBL3272276, “Synthesis and antimicrobial evaluation of substituted 5,6-dihydro-5-nitrouracils” (1976).
# The source made the active and inactive calls. The calls are words filed in the database; no cut-off is given here.
# Key:
# [1] = system: Escherichia coli; experiment: Antimicrobial activity against Escherichia coli clinical isolate up to at 0.4 umol/ml after 24 hrs by broth dilution assay; assay type: functional, organism-based
# Method in brief: (§1)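 Clinical isolate tested by broth dilution in chemically defined medium. Serial dilutions span 0.4 to 0.005 μmol/ml. Incubation is 24 h at 35°. MIC is taken as the highest dilution of compound that prevents visible growth.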
# [2] = system: Staphylococcus aureus; experiment: Antimicrobial activity against Staphylococcus aureus clinical isolate up to 0.4 umol/ml after 24 hrs by broth dilution assay; assay type: functional, organism-based; method in brief: as §1
# [3] = system: Pseudomonas aeruginosa; experiment: Antimicrobial activity against Pseudomonas aeruginosa clinical isolate up to 0.4 umol/ml after 24 hrs by broth dilution assay; assay type: functional, organism-based; method in brief: as §1
# [4] = system: Escherichia coli; experiment: Antimicrobial activity against Escherichia coli clinical isolate after 24 hrs by broth dilution assay; assay type: functional
# Method in brief: (§2)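 Clinical isolates were tested by broth dilution using serial dilutions in chemically defined medium over 0.4 to 0.005 µmol/ml. Plates were incubated for 24 h at 35°. MIC was taken as the highest dilution that prevented visible growth.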
# [5] = system: Staphylococcus aureus; experiment: Antimicrobial activity against Staphylococcus aureus clinical isolate after 24 hrs by broth dilution assay; assay type: functional; method in brief: as §2
# [6] = system: Pseudomonas aeruginosa; experiment: Antimicrobial activity against Pseudomonas aeruginosa clinical isolate after 24 hrs by broth dilution assay; assay type: functional; method in brief: as §2
# [7] = system: Candida albicans; experiment: Antifungal activity against Candida albicans clinical isolate at 0.4 umol/ml after 24 hrs by broth dilution assay; assay type: functional, organism-based; method in brief: as §2
# [8] = system: Trichophyton mentagrophytes; experiment: Antifungal activity against Trichophyton mentagrophytes clinical isolate at 0.4 umol/ml after 48 hrs by broth dilution assay; assay type: functional, organism-based
# Method in brief: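 The clinical dermatophyte isolate was tested by broth dilution using serial dilutions in chemically defined medium over 0.4 to 0.005 µmol/ml. Inhibition was read after 48 h at 30°. MIC was the highest dilution with no visible growth.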
SMILES,Activity [1],Activity [2],Activity [3],MIC [4],MIC [5],MIC [6],Activity [7],Activity [8]
O=C1NCC([N+](=O)[O-])C(=O)N1 (stereo unspecified),inactive,inactive,inactive,,,,,
[N-]=[N+]=C1C(=O)NC(=O)NC1O (stereo unspecified),,,,10 µM,20 µM,20 µM,inactive,inactive
CC1NC(=O)NC(=O)C1[N+](=O)[O-] (stereo unspecified),inactive,inactive,inactive,,,,,
[N-]=[N+]=C1C=NC(=O)NC1=O,,,,20 µM,10 µM,40 µM,inactive,inactive
Cc1[nH]c(=O)[nH]c(=O)c1[N+](=O)[O-],inactive,inactive,inactive,,,,,
O=c1[nH]c(=O)n(-c2ccc([N+](=O)[O-])cc2)cc1[N+](=O)[O-],inactive,inactive,inactive,,,,,
CCOC(=O)[C@H]1O[C@@H](N2CC([N+](=O)[O-])C(=O)NC2=O)[C@H](O)[C@@H]1O (stereo partly specified),inactive,inactive,inactive,,,,,
O=C1NC(=O)N(c2ccc([N+](=O)[O-])cc2)CC1[N+](=O)[O-] (stereo unspecified),inactive,inactive,inactive,,,,,
CCOC(=O)[C@H]1O[C@@H](n2cc([N+](=O)[O-])c(=O)[nH]c2=O)[C@H](O)[C@@H]1O,inactive,inactive,inactive,,,,,
